Results taken from ChEMBL document CHEMBL1133092, “Drug delivery systems based on trimethyl lock lactonization: poly(ethylene glycol) prodrugs of amino-containing compounds” (J Med Chem, 2000).

Key:
[1] = Half life in buffer at pH 7.4.; format: ADME
Outline: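 Conjugate dissolved at 5 mg/mL in 0.1 M pH 7.4 PBS and incubated at 37 °C for various periods. Analysed by HPLC with UV detection at 254 nm (DNR) or 280 nm (ara-C). Run in duplicate.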

[2] = Half life in Rat plasma; format: ADME
Outline: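 Conjugate dissolved in distilled water (20 mg/100 µL), then 900 µL rat plasma added. Aliquots incubated at 37 °C for various times, quenched with methanol-acetonitrile (1:1) and filtered. Remaining conjugate measured by HPLC with UV detection at 254 nm (DNR) or 280 nm (ara-C). Run in duplicate. t1/2 calculated from α phase.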

[3] = tested on: M109; experiment: In vivo screening in M109 syngeneic solid mouse tumor model (i.v.); format: functional
Outline: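 Female balb/c mice (20-25 g) implanted subcutaneously in the left flank with about 1 × 10^6 M109 cells on day 0. Dosed intravenously at 3 mg/kg/dose (DNR content) on days 3 and 6; 6 per group with untreated controls. % T/C of median tumor volumes taken when control median reached ~2000 mm3.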

[4] = tested on: P388; experiment: Growth Inhibition of P388/0 cell lines.; format: functional, cell-based; conditions: Mus musculus
Outline: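 P388/0 murine leukemia cells seeded at 2 × 10^3 cells/well, exposed to serial dilutions for 3 days at 37 °C, 5% CO2. Alamar Blue then added and plates read after a further 4 h at 37 °C. IC50 taken from absorbance vs dilution factor plots.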

[5] = tested on: M109; experiment: In vivo screening in M109 syngeneic solid mouse tumor model (i.p.); format: functional
Outline: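 Female balb/c mice (20-25 g) implanted subcutaneously in the left flank with about 1 × 10^6 M109 cells on day 0. Dosed intraperitoneally at 3 mg/kg/dose (DNR content) on days 1 and 4; 6 per group with untreated controls. % T/C of median tumor volumes taken when control median reached ~2000 mm3.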

[6] = Half life in Cell media; format: ADME

Compound	half-life [1]	half-life [2]	IC50 [4]	half-life [6]	T/C [3]	T/C [5]
CCC(=O)NCCC(=O)Oc1c(C)ccc(C)c1C(C)(C)CC(=O)NC1CC(O[C@H]2C[C@](O)(C(C)=O)Cc3c(O)c4c(c(O)c32)C(=O)c2c(OC)cccc2C4=O)OC(C)C1O (stereo not given in full)	> 24 h	8 h	411 nM	94 h	31.6%	114.8%
CCC(=O)NC(C)C(=O)Oc1c(C)ccc(C)c1C(C)(C)CC(=O)NC1CC(O[C@H]2C[C@](O)(C(C)=O)Cc3c(O)c4c(c(O)c32)C(=O)c2c(OC)cccc2C4=O)OC(C)C1O (stereo not given in full)	> 24 h	21 h	389 nM	36 h	52.5%	153.6%

These reach a lower IC50 [4]. Values come first.

half-life [1]	half-life [2]	IC50 [4]	half-life [6]	Compound	T/C [3]	T/C [5]
> 24 h	0.2 h	203 nM	80 h	CCC(=O)NCCC(=O)Oc1cc(C)cc(C)c1C(C)(C)CC(=O)NC1CC(O[C@H]2C[C@](O)(C(C)=O)Cc3c(O)c4c(c(O)c32)C(=O)c2c(OC)cccc2C4=O)OC(C)C1O (stereo not given in full)	63.7%	101.2%
> 24 h	1.1 h	142 nM	38 h	CCC(=O)NCCOCCOC(=O)Oc1cc(C)cc(C)c1C(C)(C)CC(=O)NC1CC(O[C@H]2C[C@](O)(C(C)=O)Cc3c(O)c4c(c(O)c32)C(=O)c2c(OC)cccc2C4=O)OC(C)C1O (stereo not given in full)	118.4%	57.1%
> 24 h	1.9 h	43 nM	14 h	CCC(=O)NC(C)C(=O)Oc1cc(C)cc(C)c1C(C)(C)CC(=O)NC1CC(O[C@H]2C[C@](O)(C(C)=O)Cc3c(O)c4c(c(O)c32)C(=O)c2c(OC)cccc2C4=O)OC(C)C1O (stereo not given in full)	92.5%	62.8%
